Source: paper PMC9643332 (Bioorganic Chemistry, 2022)
“Also recorded” adds a separate entry of the source.

Tests used:
SARS-CoV-2 3CL^pro [1] = target: T1, SARS-CoV-2 3CL^pro (Severe acute respiratory syndrome coronavirus 2, UniProt P0DTD1); assay: biochemical; format: biochemical; settings: for inhibition at 100 µM: read-out: inhibition against SARS-CoV-2 3CLpro
SARS-CoV-2 3CL^pro [2] = target: T1, SARS-CoV-2 3CL^pro; assay: CD spectroscopy, secondary structure content by CDNN; settings: 20 μM 3CLpro
SARS-CoV-2 3CL^pro [3] = target: T1, SARS-CoV-2 3CL^pro; format: biochemical
SARS-CoV-2 = settings: Huh7-ACE2, HeLa-ACE2 and A549-ACE2 cells; in the micromolar range, similar to Remdesivir; cited from earlier work
SARS-CoV-2 3CL^pro [4] = target: T1, SARS-CoV-2 3CL^pro; assay: Fluorescence quenching assay; format: binding; settings: 3 μM 3CLpro
[5] = target: T2, human chymotrypsin C (CTRC) (Homo sapiens, UniProt Q99895); assay: Human protease selectivity: CTRC inhibition; format: biochemical; settings: 0, 1, 10, 100 μM
T2 sequence (Q99895 30-268): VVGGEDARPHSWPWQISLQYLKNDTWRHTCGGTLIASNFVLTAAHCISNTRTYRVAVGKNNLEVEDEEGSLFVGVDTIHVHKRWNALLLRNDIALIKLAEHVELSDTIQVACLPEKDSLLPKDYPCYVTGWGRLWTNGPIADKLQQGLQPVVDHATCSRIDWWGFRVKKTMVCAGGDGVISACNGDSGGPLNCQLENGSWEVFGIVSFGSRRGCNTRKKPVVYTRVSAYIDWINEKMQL

HCoV-229E 3CL^pro = HCoV-229E 3CL^pro (Human coronavirus 229E, UniProt P0C6X1); assay: biochemical
[6] = target: Dipeptidyl peptidase IV (DPP-IV) (Homo sapiens, UniProt P27487); assay: Human protease selectivity: DPP-IV inhibition in human plasma with GP-BAN probe; format: biochemical; settings: 0, 1, 10, 100 μM
Procedure, shortened: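 Human plasma served as the DPP-IV source and was incubated 1 h with test compound at 0, 1, 10 or 100 μM in 0.1 M PBS, pH 7.4, 1 mM EDTA. Adding the DPP-IV-selective fluorogenic probe at 100 µM started the reaction. Fluorescence (ex 430 nm, em 535 nm) was read immediately over 20 min.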

SARS-CoV-2 3CL^pro [7] = target: T1, SARS-CoV-2 3CL^pro; assay: Enzymatic inhibition assay in the presence of DTT or GSH; format: biochemical; settings: 10 μM compound
Procedure, shortened: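 The thiol-dependence FRET assay preincubated SARS-CoV-2 3CLpro with test compound in reaction buffer (0.1 M PBS, 1 mM EDTA, pH 7.4), with 4 mM DTT or 1 mM GSH, or without either.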

Sequence of Dipeptidyl peptidase IV (DPP-IV) (P27487 39-766): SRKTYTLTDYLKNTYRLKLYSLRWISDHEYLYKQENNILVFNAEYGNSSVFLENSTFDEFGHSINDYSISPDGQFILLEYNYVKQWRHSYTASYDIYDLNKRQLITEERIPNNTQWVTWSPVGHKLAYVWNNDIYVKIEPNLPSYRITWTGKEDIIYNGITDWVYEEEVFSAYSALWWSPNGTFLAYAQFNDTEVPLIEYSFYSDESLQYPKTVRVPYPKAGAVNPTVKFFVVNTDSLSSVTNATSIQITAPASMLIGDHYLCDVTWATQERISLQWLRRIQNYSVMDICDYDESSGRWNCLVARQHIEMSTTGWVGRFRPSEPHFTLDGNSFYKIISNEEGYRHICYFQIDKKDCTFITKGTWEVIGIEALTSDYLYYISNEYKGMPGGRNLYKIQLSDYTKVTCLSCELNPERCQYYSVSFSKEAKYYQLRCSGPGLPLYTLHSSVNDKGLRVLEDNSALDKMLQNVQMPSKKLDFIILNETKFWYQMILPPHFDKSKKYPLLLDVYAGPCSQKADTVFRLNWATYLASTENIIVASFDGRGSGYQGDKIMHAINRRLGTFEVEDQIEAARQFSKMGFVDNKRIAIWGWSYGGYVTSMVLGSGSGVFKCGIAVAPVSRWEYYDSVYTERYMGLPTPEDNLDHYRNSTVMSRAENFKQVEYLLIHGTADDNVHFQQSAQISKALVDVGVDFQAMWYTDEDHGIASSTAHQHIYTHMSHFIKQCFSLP
Sequence of HCoV-229E 3CL^pro (P0C6X1 2966-3267): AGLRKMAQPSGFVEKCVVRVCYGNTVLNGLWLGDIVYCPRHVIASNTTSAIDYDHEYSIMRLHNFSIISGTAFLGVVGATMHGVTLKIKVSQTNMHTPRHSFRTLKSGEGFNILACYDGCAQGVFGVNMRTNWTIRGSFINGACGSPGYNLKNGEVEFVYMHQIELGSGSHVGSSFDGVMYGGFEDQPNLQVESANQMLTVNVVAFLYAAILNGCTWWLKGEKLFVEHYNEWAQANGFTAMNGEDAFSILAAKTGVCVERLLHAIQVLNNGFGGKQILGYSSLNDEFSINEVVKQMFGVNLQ

With CCCCCCCCOc1ccccc1C(=O)Nc1ccc(C(=O)OCC[N+](C)(CC)CC)cc1 [Otilonium bromide] the IC50 (SARS-CoV-2 3CL^pro [1]) was 27.7 ± 0.33 µM and the “inhibition of protease activity in primary screening” value (shortened to “inhibition of protease activity”) (SARS-CoV-2 3CL^pro [1]) was “significantly inhibit”.

Molecule CCCCCCCCCCCCCCCC[N+](C)(C)Cc1ccccc1 [Cetalkonium chloride] has an IC50 (SARS-CoV-2 3CL^pro [1]) of 3.5 ± 0.47 µM and an inhibition at 100 µM (SARS-CoV-2 3CL^pro [1]) greater than 90%.

For CCCCCCCCCCCC[N+](C)(C)CCOc1ccccc1 [Domiphen bromide], the IC50 (SARS-CoV-2 3CL^pro [1]) was 45.9 ± 16.5 µM and the inhibition at 100 µM (SARS-CoV-2 3CL^pro [1]) was greater than 90%.

In the case of CCCCCCCCCCCCCCCC[N+](C)(C)C [Cetrimonium bromide], the IC50 (SARS-CoV-2 3CL^pro [1]) is reported as 12.8 ± 0.63 µM and the “inhibition of protease activity” value (SARS-CoV-2 3CL^pro [1]) is reported as “significantly inhibit”.

In the case of CCCCCCCCCCCCCCCC[N+](C)(C)CCN(Cc1ccc(OC)cc1)c1ncccn1 [Thonzonium bromide], the “Antiparallel (%)” value (SARS-CoV-2 3CL^pro [2]; 50 μM Thonzonium bromide) is reported as 18.60%, the “Parallel (%)” value (SARS-CoV-2 3CL^pro [2]; 50 μM Thonzonium bromide) is reported as 6.30% and the “Random coil (%)” value (SARS-CoV-2 3CL^pro [2]; 50 μM Thonzonium bromide) is reported as 30.70%. For the same molecule, the “Total sum (%)” value (SARS-CoV-2 3CL^pro [2]; 50 μM Thonzonium bromide) was 95.40%, the “α-helix (%)” value (SARS-CoV-2 3CL^pro [2]; 50 μM Thonzonium bromide) was 25.50% and the “β-turn (%)” value (SARS-CoV-2 3CL^pro [2]; 50 μM Thonzonium bromide) was 14.20%. For the same molecule, the “Antiparallel (%)” value (SARS-CoV-2 3CL^pro [2]; 100 μM Thonzonium bromide) was 22.00%, the “Parallel (%)” value (SARS-CoV-2 3CL^pro [2]; 100 μM Thonzonium bromide) was 6.20% and the “Random coil (%)” value (SARS-CoV-2 3CL^pro [2]; 100 μM Thonzonium bromide) was 32.20%. The “Total sum (%)” value (SARS-CoV-2 3CL^pro [2]; 100 μM Thonzonium bromide) was 96.10%, the “α-helix (%)” value (SARS-CoV-2 3CL^pro [2]; 100 μM Thonzonium bromide) was 20.20% and the “β-turn (%)” value (SARS-CoV-2 3CL^pro [2]; 100 μM Thonzonium bromide) was 15.50%. The “Antiparallel (%)” value (SARS-CoV-2 3CL^pro [2]; 200 μM Thonzonium bromide) was 33.60%, the “Parallel (%)” value (SARS-CoV-2 3CL^pro [2]; 200 μM Thonzonium bromide) was 6.30% and the “Random coil (%)” value (SARS-CoV-2 3CL^pro [2]; 200 μM Thonzonium bromide) was 34.00%. For the same molecule, the “Total sum (%)” value (SARS-CoV-2 3CL^pro [2]; 200 μM Thonzonium bromide) was 102.10%, the “α-helix (%)” value (SARS-CoV-2 3CL^pro [2]; 200 μM Thonzonium bromide) was 12.30% and the “β-turn (%)” value (SARS-CoV-2 3CL^pro [2]; 200 μM Thonzonium bromide) was 15.90%. For the same molecule, the type of inhibition (SARS-CoV-2 3CL^pro [3]) was “non-competitive inhibitor”, the “antiviral effect against SARS-CoV-2 in cells” value (SARS-CoV-2) was “effective against SARS-CoV-2” and the “KSV (Stern-Volmer quenching constant)” value (SARS-CoV-2 3CL^pro [4]) was 39600 L/mol. The “Kq (bimolecular quenching rate constant)” value (SARS-CoV-2 3CL^pro [4]; τ0 about 10^-8 s) was 3.96e+12 M⁻¹ s⁻¹, the “inhibitory activity towards CTRC” value [5] was “didn’t exhibit inhibitory activity; also recorded: did not show measurable activity; also recorded: does not inhibit” and the IC50 (HCoV-229E 3CL^pro) was 6.47 µM. For the same molecule, the “inhibitory activity towards DPP-IV” value [6] was “didn’t exhibit inhibitory activity; also recorded: did not show measurable activity; also recorded: does not inhibit”, the “inhibition of protease activity” value (SARS-CoV-2 3CL^pro [1]) was “significantly inhibit” and the “inhibition against SARS-CoV-2 3CLpro in the presence of GSH” value (SARS-CoV-2 3CL^pro [7]; 1 mM GSH) was “potent inhibition”. The “inhibition against SARS-CoV-2 3CLpro in the presence of DTT” value (SARS-CoV-2 3CL^pro [7]; 4 mM DTT) was “potent inhibition”.

In the case of C[N+](C)(C)CCCCCCCCCC[N+](C)(C)C [Decamethonium bromide], the IC50 (SARS-CoV-2 3CL^pro [1]) is reported as greater than 100 µM and the “inhibition against SARS-CoV-2 3CLpro” value (SARS-CoV-2 3CL^pro [1]; 100 µM) is reported as “no inhibitory activity”.
